High-throughput results deposited in PubChem BioAssay by several laboratories.
TLR4 MyD88 comp = inhibitors of TLR4-MyD88 association in cells, primary screen, cell-based, HeLa CL3-4, BLA complementation, FRET ratio; inhibition, % at 8.4 µM; HeLa CL3-4 TLR4/MyD88 BLA complementation; Toll-like receptor 4 (Homo sapiens) + Myeloid differentiation primary response protein …; hit rate 0.18% among 200,000; in the data active = inhibition above about 25%;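 also: 0% = vehicle and 100% = reference inhibitor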
Hsp70 act = Hsp70 transcriptional activators, primary screen, cell-based, HeLa, Hsp70 promoter luciferase, luminescence, 10 µM. HeLa Hsp70 promoter luciferase reporter; scaled: vehicle 0, proteasome-inhibitor control 100%. activation, % at 10 µM. hit rate 0.04% among 200,000. AID 1203, 2008;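 active = activation above the mean across all tested compounds plus 3 SD, cutoff set per campaign, cut at about 5.5% in these data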;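 also: 100% = MG132 at 30 µM as the positive control and 0% = DMSO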
bCat nuc transl = modulators of beta-catenin nuclear translocation, primary screen, imaging, HeLa cells, immunofluorescence, high-content; nuclear translocation activity, % at 5 µM; hit rate 0.3% among 190,000; AID 1665, 2009;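 active = nuclear translocation activity above 50% at 5 µM, with a well cell count of 50 or more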;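 also: per-cell ratio of nuclear to cytoplasmic median beta-catenin stain intensity; plate controls were DMSO negative control for no effect and GSK-3 inhibitor IX positive control for full effect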
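Test system: human HeLa cells, endogenous beta-catenin. Times: 24 h compound exposure, 37°C. Measured by: beta-catenin immunofluorescence imaging with DAPI.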
MT stabilize HCS = microtubule stabilizers in HeLa cells, primary screen, imaging, high-content imaging; HeLa tubulin immunostaining HCS, 24 h; share of cells brighter than vehicle mean+2SD; % tubulin-high responders, % at 10 µM; hit rate 0.83% among 200,000; AID 2205, 2009;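 active = plate Z-score above 3 for both tubulin-high and condensed-nucleus cell shares, with cell loss under 80%, at 10 µM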;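 also: anti alpha tubulin signal scored within the nucleus-defined area of each cell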
TLR9-MyD88 inh = inhibitors of TLR9-MyD88 association in cells, primary screen, cell-based, CHO, BLA complementation, fluorescence; CCF4 FRET ratio; inhibition, % at 4.98 µM; hit rate 0.21% among 340,000; AID 504734, 2011; Toll-like receptor 9 (Homo sapiens) + Myeloid differentiation primary response protein …;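 active = inhibition above the mean over all tested compounds plus 3 SD, cut at about 21% in these data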;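 also: 0% = DMSO only wells and 100% = clavulanate BLA inhibitor control wells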
NOD2-RIPK2 inh = NOD2-RIPK2 binding disruptors in cells, primary screen, fluorescence, CHO cells, BLA complementation; CCF4 ratio; inhibition, % at 4.98 µM; hit rate 0.38% among 360,000; in the data active = inhibition above about 21%;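 also: 0% = vehicle only and 100% = reference blocker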
Numbers without * were called inactive; . = no result given. Hits are enriched below; roughly 1% of the tested compounds scored in any of these assays.

SMILES	TLR4 MyD88 comp	Hsp70 act	bCat nuc transl	MT stabilize HCS	TLR9-MyD88 inh	NOD2-RIPK2 inh
COc1cc(S(=O)(=O)Nc2cccc(C)c2)ccc1N=Cc1c(C)[nH]n(-c2ccccc2)c1=O	5	0	-2	18*	.	.
CCCCCOc1ccc(Br)cc1CSC(=N)N	-6	0	89*	14	1	10
CCc1nc2c(OCC3COc4ccccc4O3)cccn2c1N(C)C(=O)c1cccs1 (stereo unspecified)	.	.	.	.	.	-4
CCCCN(C(=O)c1cccc(S(=O)(=O)N(C)c2ccc(C)cc2)c1)c1c(N)n(CCCC)c(=O)[nH]c1=O	.	.	.	.	-2	-13
CCOc1ncccc1C(=O)NCc1ccccc1	1	0	.	3	.	.
O=C(NCCc1ccccc1)C(=O)NCC1OCCCN1S(=O)(=O)c1cccs1 (stereo unspecified)	.	.	.	.	2	-3
COc1ccc2nc(C)cc(SCC(=O)N/N=C/c3ccc(O)c(O)c3)c2c1	-6	0	-2	4	-4	-5
CCCSc1cc(NCCOC(=O)CCC)c([N+](=O)[O-])c2nonc12	7	0	-1	3	-4	-5
CC(C)(C)OC(=O)C[C@H]1C/C=C\C[C@@H](CC(=O)NCCO)C(=O)NC[C@@H](c2ccccc2)OC1=O	.	.	.	.	2	-9
C=CCn1c(SCc2c(C)noc2C)nc2cc(C(=O)O)ccc2c1=O	6	0	.	35*	11	-1
CCC(=NCCc1c(C)[nH]c2ccccc12)C1=C(O)CC(c2ccccc2)CC1=O (stereo unspecified)	14	0	80*	15*	1	-2
C#CCOCCOCCOCCNc1nc(N2CCOCC2)nc(N2CCN(C(=O)CCCCCCCCCCNC(=O)[C@@H](CCSC)n3cc(CCO)nn3)CC2)n1	.	.	.	.	2	0
COc1cc(/C=N/Nc2snc(SC)c2C#N)ccc1O	-8	0	24	49*	3	5
COc1cccc2cc(C(=O)N3CCc4ccccc4C3)c(=O)oc12	-5	0	0	4	-2	-11
CCOC(=O)/C=c1\s/c(=C\c2ccc(-c3ccccc3)cc2)c(=O)n1CC(=O)NCc1ccc2c(c1)OCO2	-6	0	.	7	-1	0
COc1ccc(S(=O)(=O)N2c3ccccc3OCC2c2ccccc2)cc1 (stereo unspecified)	-5	0	1	23*	4	-10
Cc1cccc(/C=C\c2nc3ccccc3c(=O)[nH]2)c1	8	0	29	12*	0	-18
COc1ccc(-c2cc(-c3cccs3)c(C#N)c(SCC(=O)NCc3ccco3)n2)cc1	12	0	94*	20*	-4	-2
COC(=O)COc1cccc2c(=O)n(CC(=O)NCc3ccc(F)cc3)ccc12	-1	0	-2	20*	3	7
COc1ccc(Nc2ncnc3c2cnn3-c2ccccc2)cc1OC	-4	0	0	4	-3	0
COc1ccc(-c2oc(NC(=O)CCl)c(C#N)c2-c2ccc(OC)cc2)cc1	16	0	.	2	0	4
O=C(N/N=C/c1ccc(Cl)cc1)c1cc2c(s1)-c1ccccc1CC2	0	0	-3	35*	-8	-6
COc1ccc2[nH]c(=O)c(CN(CC3CCCO3)C(=O)Nc3ccccc3OC)cc2c1 (stereo unspecified)	8	0	2	40*	-3	-2
CCOC(=O)N(C)c1c(CC)nc2c(OCc3ccccc3)cccn12	.	.	.	.	.	-4
C(=C\c1nc2ccccc2[nH]1)/c1ccccc1	6	0	.	41*	-8	-1
CCn1c(=O)c(=O)[nH]c2cc(C(=O)NC3CC3)ccc21	3	0	-2	5	-9	0
CSC1=NS(=O)(=O)c2c(C)nn(C)c2S1	.	.	-1	.	-3	-3
O=C(N/N=C\c1cc(Br)cs1)C1COc2ccccc2O1 (stereo unspecified)	-2	0	1	43*	10	3
CC(C)c1ccc(NC(=O)COc2ccc(F)cc2C(=O)c2cnn(-c3ccccc3)c2)cc1	-9	0	.	20*	0	3
O=C(Nc1ccccc1)c1cccc(C(F)(F)F)c1	7	0	-2	3	-5	-15
